In ChEMBL document CHEMBL1127058, “The synthesis and biochemical pharmacology of enantiomerically pure methylated oxotremorine derivatives” (J Med Chem, 1993) one finds Ratio and Ki data, which are given here for 17 molecules.

In experiment [1] the target is T1, Muscarinic acetylcholine receptor M2 (Rattus norvegicus) (UniProt P10980).
T1 sequence (whole entry): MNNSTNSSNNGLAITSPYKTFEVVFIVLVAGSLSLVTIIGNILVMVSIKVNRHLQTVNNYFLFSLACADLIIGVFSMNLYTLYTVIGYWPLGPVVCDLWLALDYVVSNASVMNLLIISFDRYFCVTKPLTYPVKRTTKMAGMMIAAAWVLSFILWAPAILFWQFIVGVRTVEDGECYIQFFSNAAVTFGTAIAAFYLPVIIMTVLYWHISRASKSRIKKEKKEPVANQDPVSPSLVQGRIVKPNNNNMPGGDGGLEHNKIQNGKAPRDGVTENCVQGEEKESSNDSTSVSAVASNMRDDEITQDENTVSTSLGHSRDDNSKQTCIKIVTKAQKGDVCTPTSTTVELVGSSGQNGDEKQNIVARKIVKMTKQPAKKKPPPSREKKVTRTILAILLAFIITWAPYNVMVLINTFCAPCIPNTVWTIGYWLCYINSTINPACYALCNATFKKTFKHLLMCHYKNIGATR
In words: Relative [3H]QNB and [3H]-CD binding to muscarinic M2 receptor.

Experiment [2] deals with T2, Muscarinic acetylcholine receptor M2 (Rattus norvegicus, UniProt P10980).
T2 sequence (P10980 whole entry): T1 sequence (whole entry)
The experiment in a line: Binding affinity at [3H]QNB radiolabeled muscarinic M2 receptor in rat cortex. The experiment is classed as tissue-based. A digest of the protocol: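 Cortex from male Wistar rats homogenized in 10 mM NaKPB pH 7.4, diluted 1:3000 (~0.1 mg protein/2.0 mL).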

The target of experiment [3] is T2, Muscarinic acetylcholine receptor M2. The experiment in a line: Binding affinity at [3H]QNB radiolabeled muscarinic M2 receptor in rat heart. A digest of the protocol:
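Rat heart (male Wistar) minced and Polytron-homogenized in 10 mM NaKPB pH 7.4, spun 4800g 15 min 4 °C, resuspended, gauze-filtered, diluted 1:750 (0.15–0.2 mg protein/2.0 mL). Filtration, scintillation; one-site Ki.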

Experiment [4] has as its target T3, Muscarinic acetylcholine receptor M1 (Rattus norvegicus, UniProt P08482).
T3 sequence (P08482 whole entry): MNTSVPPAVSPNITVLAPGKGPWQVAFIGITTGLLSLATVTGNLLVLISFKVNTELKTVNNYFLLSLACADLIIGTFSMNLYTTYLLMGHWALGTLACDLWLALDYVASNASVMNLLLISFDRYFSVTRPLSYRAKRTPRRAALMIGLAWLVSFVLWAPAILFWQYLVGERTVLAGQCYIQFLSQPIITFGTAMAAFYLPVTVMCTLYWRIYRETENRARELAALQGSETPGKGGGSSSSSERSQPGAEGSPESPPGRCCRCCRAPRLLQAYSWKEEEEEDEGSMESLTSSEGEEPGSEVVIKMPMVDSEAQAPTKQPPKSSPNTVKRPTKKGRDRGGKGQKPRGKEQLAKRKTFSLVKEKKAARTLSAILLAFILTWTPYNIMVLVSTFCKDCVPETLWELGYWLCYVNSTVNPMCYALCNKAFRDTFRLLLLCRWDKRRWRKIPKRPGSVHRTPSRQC
The experiment in a line: Binding affinity at [3H]PZ radiolabeled muscarinic M1 receptor in rat cortex. The experiment is classed as tissue-based. The method, boiled down:
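Male Wistar rat cerebral cortex homogenate in ice-cold 10 mM NaKPB pH 7.4, diluted 1:400 (~0.55 mg protein/2.0 mL). [3H]PZ 0.1 nM, 60 min at 25 °C. Filtered on PEI-treated GF/B, scintillation read; apparent Ki by one-site nonlinear regression; one or two determinations.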

Experiment [5] deals with T2, Muscarinic acetylcholine receptor M2. The experiment in a line: Binding affinity at [3H]CD radiolabeled muscarinic M2 receptor in rat cortex. Format: tissue-based. A digest of the protocol:
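Rat cortex (male Wistar, 200–250 g) homogenized in ice-cold 10 mM Na/K phosphate, pH 7.4, diluted 1:300; ~0.75 mg protein per 2.0 mL. [3H]CD 1 nM, 120 min at 25 °C. Filtration onto PEI-soaked GF/B filters, scintillation counting; Ki from one-site competitive fit.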

For experiment [6] the target is unchanged. The experiment in a line: Binding affinity at [3H]QNB and GppNHp radiolabeled muscarinic M2 receptor in rat heart. A digest of the protocol:
(§1)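 Washed rat heart membranes (male Wistar; 4800g pellet, 1:750, 0.15–0.2 mg protein/2.0 mL) in 10 mM NaKPB pH 7.4 with Gpp(NH)p 10 μM final. Filter binding, scintillation counting; apparent Ki from one-site fit.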

The target of experiment [7] is Muscarinic receptor M1 and M2 (Rattus norvegicus) (UniProt P08482+P10980). In words: Ratio of [3H]QNB+GppNHp/[3H]-QNB. The experiment is classed as protein assay.
The nature of experiment [8]: Ratio of [3H]QNB+GppNHp/[3H]-PZ was determined.
A short description of experiment [9]: Ratio of [3H]QNB+/[3H]-PZ was determined.
The target in experiment [10] is T2, Muscarinic acetylcholine receptor M2. In words: Tested for binding affinity to [3H]QNB and GppNHp radiolabeled muscarinic M2 receptor in rat heart. The method, boiled down: as §1

Each structure is given as a SMILES string. “And” between values parts separate entries of the source, which are not always exact repeats. Equal entries are not always repeated.

What is called Ki is a dissociation constant, usually derived from enzyme kinetics or from competition with a known ligand. Higher therefore signals lower affinity.

Consider `C[C@@H]1CCN(CC#CCN2CCCC2)C1=O`, for which the Ratio in experiment [1] came out at 19. Moreover, the Ki in experiment [2] is 0.43 µM; in experiment [3], 0.09 µM; in experiment [4], 0.25 µM; in experiment [5] it was 0.023 µM; in [6], 0.43 µM.

Consider `C[C@H]1CCN(CC#CCN2CCCC2)C1=O`, for which the inhibition constant (Ki) was determined as 2.9 µM in [2]; 0.11 µM in experiment [3]; 2.2 µM in experiment [4]; 0.055 µM in experiment [5]; 3.3 µM in [6]. For the same molecule, the Ratio in experiment [7] was determined as 32; in [8], 1.5.

For `C[C@H]1CCN(CC#CCN(C)C)C1=O`, the inhibition constant Ki in experiment [2] was over 100 µM; in experiment [3], 21 µM; in [4], 1080 µM; in [5] it was 0.63 µM; in [6] it was 30 µM. In experiment [7], the Ratio turned out to be 1.4.

For the molecule `O=C1CCCN1CC#CCN1CCCCC1`, the Ratio in experiment [1] came to 2.2; in experiment [9], 0.54; in experiment [7], 5; in experiment [8], 2.7. Further, the Ki in experiment [2] worked out at 0.12 µM; in [3] it was 0.07 µM; in [4], 0.13 µM; in experiment [5], 0.056 µM; in experiment [6], 0.35 µM.

Take `CC(=O)N(C)C(C)C#CCN1CCCC1` (centres undefined): the Ratio was 19.5 in experiment [1]; 2.5 and 5.1 and 1.8 in experiment [7]. The inhibition constant Ki in experiment [2] was 0.08 µM; in [3] it was 0.07 µM; in experiment [4], 0.04 µM; in [5] it was 0.004 µM; in experiment [10], 0.18 µM.

On to `C[C@@H]1CC(=O)N(CC#CC[N+](C)(C)C)C1`, for which the Ki in [2] is over 100 µM; in experiment [3] it was 21 µM; in [4], over 109 µM; in experiment [5], 0.98 µM; in experiment [6] it was 52 µM. Also, the results for the Ratio in [7] and in experiment [8] were 2.4 and 5.7, respectively.

Regarding `C[C@@H]1CCN(CC#CCN(C)C)C1=O`, the Ratio in [1] is 125. Moreover, the inhibitory constant (Ki) in experiment [2] came out at 8.9 µM; in experiment [3] it was 0.24 µM; in [4], 6.8 µM; in experiment [5], 0.071 µM; in experiment [6] it was 9.3 µM.

For `CN(C)CC#CCN1CCCC1=O`, the Ratio in [1] stood at 460. The inhibitory constant (Ki) in experiment [2] was 2.9 µM; in experiment [3], 0.07 µM; in [4] it was 6.8 µM; in experiment [5] it was 0.0063 µM; in experiment [6] it was 1.6 µM.

For the molecule `C[C@H]1CC(=O)N(CC#CCN2CCCC2)C1`, in experiment [1], the Ratio was 1.6. Besides, the Ki is 2.3 µM in experiment [2]; 3.8 µM in [3]; 0.51 µM in [4]; 1.5 µM in experiment [5]; 6 µM in [6].

Consider `C[C@H]1CC(=O)N(CC#CCN(C)C)C1`, for which the Ki in experiment [2] was 150 µM; in experiment [3], over 100 µM; in [4] it was 15 µM; in [5], over 10 µM; in [6], over 100 µM. For the same molecule, the Ratio in experiment [7] was over 100.

Take `O=C1CCCN1CC#CCN1CCCC1` [OXOTREMORINE]: the Ki in [2] was found to be 0.06 µM; in [3], 0.005 µM; in experiment [4], 0.12 µM; in experiment [5], 0.0005 µM; in [6] it was 0.16 µM.

Consider `CC1CCN(CC#CCN2CCCC2)C1=O` (centres undefined), for which the Ratio in experiment [1] is 48. The Ki in experiment [2] is 0.71 µM; in experiment [3], 0.08 µM; in experiment [4], 0.29 µM; in [5], 0.015 µM; in experiment [6], 1.1 µM.

For `C[C@H]1CC(=O)N(CC#CC[N+](C)(C)C)C1`, the Ki in [2] was over 100 µM; in experiment [3] it was 1.9 µM; in [4], 108 µM; in experiment [5], 0.45 µM; in experiment [10] it was over 100 µM. The Ratio in experiment [7] is 0.23.

For `C[C@@H]1CC(=O)N(CC#CCN(C)C)C1`, the Ki was over 1000 µM in experiment [2]; over 100 µM in [3]; over 100 µM in experiment [4]; over 10 µM in experiment [5]; over 100 µM in experiment [6]. For the same molecule, in [7], the Ratio is over 100.

On to `C[C@@H]1CC(=O)N(CC#CCN2CCCC2)C1`, for which the figures for the Ratio in [1], in [7] and in experiment [8] were 1.9, 2 and 21, respectively. For the same molecule, the Ki in experiment [2] is 4.7 µM; in experiment [3], 13 µM; in [4], 1.3 µM; in experiment [5], 2.5 µM; in experiment [6] it was 27 µM.

Turning to `CC1CCN(CC#CCN(C)C)C1=O` (centres undefined), in experiment [1], the Ratio is 85. Moreover, the inhibitory constant (Ki) came to 22 µM in [2]; 1.3 µM in experiment [3]; 212 µM in [4]; 0.26 µM in [5]; 13 µM in experiment [6].

Turning to `C[N+](C)(C)CC#CCN1CCCC1=O` [OXOTREMORINE METHIODIDE], the Ratio in [1] is 1200. The Ki is 0.91 µM in [2]; 0.06 µM in [3]; 1.2 µM in experiment [4]; 0.00078 µM in [5]; 1.5 µM in experiment [6].
